Data taken from ChEMBL document CHEMBL1121681, “Synthesis and antiviral activity of certain 9-beta-D-ribofuranosylpurine-6-carboxamides” (1981).

Tests used:
Vero [1] = assay: In vitro antiviral activity against HSV-1 virus in (vero) V cells of african green monkey kidney / 1000 toxic level; format: functional, Chlorocebus sabaeus
[2] = tested on: Laryngeal epithelioma cell line; assay: In vitro antiviral activity against VSV virus in human laryngeal epithelioma cell line / 320 toxic level; format: functional
[3] = tested on: Laryngeal epithelioma cell line; assay: In vitro antiviral activity against COXB1 virus in human laryngeal epithelioma cell line / 320 toxic level; format: functional
[4] = tested on: Laryngeal epithelioma cell line; assay: In vitro antiviral activity against V V virus human laryngeal epithelioma cell line / 320 toxic level; format: functional
Vero [5] = assay: In vitro antiviral activity against V V virus in (vero) V cells of african green monkey kidney / 1000 toxic level; format: functional, Chlorocebus sabaeus
[6] = tested on: Laryngeal epithelioma cell line; assay: In vitro antiviral activity against Para 3 virus in human laryngeal epithelioma cell line / 320 toxic level; format: functional
Vero [7] = assay: In vitro antiviral activity against VSV virus in (vero) V cells of african green monkey kidney / 1000 toxic level; format: functional, Chlorocebus sabaeus
[8] = tested on: Laryngeal epithelioma cell line; assay: In vitro antiviral activity against HSV-1 virus in human laryngeal epithelioma cell line / 320 toxic level; format: functional
Vero [9] = assay: In vitro antiviral activity against Para 3 virus in (vero) V cells of african green monkey kidney / 1000 toxic level; format: functional, Chlorocebus sabaeus
Vero [10] = assay: In vitro antiviral activity against COXB1 virus in (vero) V cells of african green monkey kidney / 1000 toxic level; format: functional, Chlorocebus sabaeus
Vero [11] = assay: In vitro antiviral activity against HSV-1 virus in (vero) V cells of african green monkey kidney; format: functional, Chlorocebus sabaeus
Vero [12] = assay: In vitro antiviral activity against COXB1 virus in (vero) V cells; format: functional, Chlorocebus sabaeus
[13] = tested on: Laryngeal epithelioma cell line; assay: In vitro antiviral activity against Para 3 virus in human laryngeal epithelioma cell line; format: functional
[14] = tested on: Laryngeal epithelioma cell line; assay: In vitro antiviral activity against V V virus in human laryngeal epithelioma cell line; format: functional
[15] = tested on: Laryngeal epithelioma cell line; assay: In vitro antiviral activity against HSV-1 virus in human laryngeal epithelioma cell line; format: functional
[16] = tested on: Laryngeal epithelioma cell line; assay: In vitro antiviral activity against VSV virus in human laryngeal epithelioma cell line; format: functional
[17] = tested on: Laryngeal epithelioma cell line; assay: In vitro antiviral activity against COXB1 virus in human laryngeal epithelioma cell line; format: functional
Vero [18] = assay: In vitro antiviral activity against V V virus in (vero) V cells of african green monkey kidney; format: functional, Chlorocebus sabaeus
Rift Valley fever virus [19] = assay: Percent increase in survival rate of Rift Valley fever virus infected mice on day 21, by administering 100 (mg/kg)/day of compound; format: functional
Vero [20] = assay: In vitro antiviral activity against Para 3 virus in (vero) V cells of african green monkey kidney; format: functional, Chlorocebus sabaeus
Vero [21] = assay: In vitro antiviral activity against VSV virus in (vero) V cells; format: functional, Chlorocebus sabaeus
Vero [22] = assay: In vitro antiviral activity against Para 3 virus in (vero) V cells of african green monkey kidney / 320 toxic level; format: functional, Chlorocebus sabaeus
Vero [23] = assay: In vitro antiviral activity against VSV virus in (vero) V cells of african green monkey kidney / 320 toxic level; format: functional, Chlorocebus sabaeus
Vero [24] = assay: In vitro antiviral activity against vaccinia virus in (vero) V cells of african green monkey kidney / 320 toxic level; format: functional, Chlorocebus sabaeus
Vero [25] = assay: In vitro antiviral activity against Cox B1 virus in (vero) V cells of african green monkey kidney / 320 toxic level; format: functional, Chlorocebus sabaeus
[26] = tested on: Laryngeal epithelioma cell line; assay: In vitro antiviral activity against vaccinia virus human laryngeal epithelioma cell line / 320 toxic level; format: functional
Vero [27] = assay: In vitro antiviral activity against HSV-1 virus in (vero) V cells of african green monkey kidney / 320 toxic level; format: functional, Chlorocebus sabaeus
[28] = tested on: Laryngeal epithelioma cell line; assay: In vitro antiviral activity against Cox B1 virus in human laryngeal epithelioma cell line / 320 toxic level; format: functional
Vero [29] = assay: Inhibition of growth of Pichinde virus in vero cells by administering 250 ug/mL of compound; format: functional, Chlorocebus sabaeus
In short: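 Pichinde virus was adsorbed to Vero monolayers in 24-well cultures for 1 h at 37 °C. Cells were overlaid with agar containing compound dilutions and incubated at 37 °C with CO2. Plaques were counted after crystal violet staining to give inhibition of viral growth.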

Vero [30] = assay: Inhibition of growth of Rift Valley fever virus in vero cells by administering 500 ug/mL of compound; format: functional, Chlorocebus sabaeus
Vero [31] = assay: In vitro antiviral activity against COXB1 virus in (vero) V cells of african green monkey kidney; format: functional, Chlorocebus sabaeus
Vero [32] = assay: In vitro antiviral activity against VSV virus in (vero) V cells of african green monkey kidney; format: functional, Chlorocebus sabaeus
Rift Valley fever virus [33] = assay: Inhibition of growth of Rift Valley fever virus in vero cells by administering 250 ug/mL of compound; format: functional, Chlorocebus sabaeus
Rift Valley fever virus [34] = assay: Percent increase in survival rate of Rift Valley fever virus infected mice on day 21, by administering 50 (mg/kg)/day of compound; format: functional
[35] = tested on: Laryngeal epithelioma cell line; assay: In vitro antiviral activity against HSV-1 virus in human laryngeal epithelioma cell line / 100 toxic level; format: functional
[36] = tested on: Laryngeal epithelioma cell line; assay: In vitro antiviral activity against VSV virus in human laryngeal epithelioma cell line / 100 toxic level; format: functional
[37] = tested on: Laryngeal epithelioma cell line; assay: In vitro antiviral activity against Cox B1 virus in human laryngeal epithelioma cell line / 100 toxic level; format: functional
[38] = tested on: Laryngeal epithelioma cell line; assay: In vitro antiviral activity against Para 3 virus in human laryngeal epithelioma cell line / 100 toxic level; format: functional
Vero [39] = assay: In vitro antiviral activity against Vaccinia virus in (vero) V cells of african green monkey kidney / 320 toxic level; format: functional, Chlorocebus sabaeus
[40] = tested on: Laryngeal epithelioma cell line; assay: In vitro antiviral activity against Vaccinia virus human laryngeal epithelioma cell line / 100 toxic level; format: functional
[41] = tested on: Laryngeal epithelioma cell line; assay: In vitro antiviral activity against VSV virus in human laryngeal epithelioma cell line / 1000 toxic level; format: functional
[42] = tested on: Laryngeal epithelioma cell line; assay: In vitro antiviral activity against V V virus human laryngeal epithelioma cell line / 1000 toxic level; format: functional
[43] = tested on: Laryngeal epithelioma cell line; assay: In vitro antiviral activity against HSV-1 virus in human laryngeal epithelioma cell line / 1000 toxic level; format: functional
[44] = tested on: Laryngeal epithelioma cell line; assay: In vitro antiviral activity against Para 3 virus in human laryngeal epithelioma cell line / 1000 toxic level; format: functional
[45] = tested on: Laryngeal epithelioma cell line; assay: In vitro antiviral activity against COXB1 virus in human laryngeal epithelioma cell line / 1000 toxic level; format: functional

N#Cc1ncnc2c1ncn2C1O[C@H](CO)[C@@H](O)[C@H]1O (stereo partly drawn)
Virus rating (Vero [1]): 0.4 | Virus rating [2]: 0.8 | Virus rating [3]: 1 | Virus rating [4]: 1 | Virus rating (Vero [5]): 1 | Virus rating [6]: 1.2 | Virus rating (Vero [7]): 0 | Virus rating [8]: 0.8 | Virus rating (Vero [9]): 0 | Virus rating (Vero [10]): 0

NC(=O)c1ncn([C@@H]2O[C@H](CO)[C@@H](O)[C@H]2O)n1 [RIBAVIRIN]
Virus rating (Vero [11]): 0.6 | Virus rating (Vero [12]): 0.6 | Virus rating [13]: 1.4 | Virus rating [14]: 1.2 | Virus rating [15]: 1.2 | Virus rating [16]: 1.6 | Virus rating [17]: 1.1 | Virus rating (Vero [18]): 1.2 | ILS (Rift Valley fever virus [19]): 70% | Virus rating (Vero [20]): 1.3 | Virus rating (Vero [21]): 0.8

Nc1ncnc2c(N[C@@H]3O[C@H](CO)[C@@H](O)[C@@H]3O)ncnc12
Virus rating [2]: 1.5 | Virus rating (Vero [22]): 0.7 | Virus rating (Vero [23]): 0.6 | Virus rating (Vero [24]): 1.4 | Virus rating [6]: 1.5 | Virus rating (Vero [25]): 0.6 | Virus rating [26]: 1.3 | Virus rating [8]: 1.6 | Virus rating (Vero [27]): 0.8 | Virus rating [28]: 1

OC[C@H]1OC(n2cnc3c(I)ncnc32)[C@H](O)[C@@H]1O (stereo partly drawn)
Virus rating (Vero [1]): 1 | Virus rating [2]: 0.9 | Virus rating [3]: 1 | Virus rating [4]: 0.8 | Virus rating (Vero [5]): 1.2 | Virus rating [6]: 0.6 | Virus rating (Vero [7]): 0 | Virus rating [8]: 1.6 | Virus rating (Vero [9]): 0.7 | Virus rating (Vero [10]): 0.1

NC(=O)c1ncnc2c1ncn2C1O[C@H](CO)[C@@H](O)[C@H]1O (stereo partly drawn)
Virus rating [2]: 1.2 | Inhibition (Vero [29]): 90% | Virus rating [3]: 0.9 | Virus rating (Vero [11]): 0.6 | Virus rating [4]: 1.1 | Virus rating [6]: 1.4 | Inhibition (Vero [30]): 99% | Virus rating (Vero [31]): 0.4 | Virus rating (Vero [32]): 0 | Inhibition (Rift Valley fever virus [33]): 90% | Virus rating [8]: 0.6 | Virus rating (Vero [18]): 1.5 | Virus rating (Vero [20]): 0 | ILS (Rift Valley fever virus [34]): 55%

NC(=S)c1ncnc2c1ncn2C1O[C@H](CO)[C@@H](O)[C@H]1O (stereo partly drawn)
Virus rating (Vero [23]): 0.5 | Virus rating [35]: 0.4 | Virus rating [36]: 0.7 | Virus rating (Vero [25]): 1 | Virus rating [37]: 1.1 | Virus rating [38]: 1.3 | Virus rating (Vero [39]): 0.8 | Virus rating [40]: 1.2 | Virus rating (Vero [27]): 1.1

OC[C@H]1O[C@@H](n2cnc3c(Cl)ncnc32)[C@H](O)[C@@H]1O
Virus rating [41]: 0.3 | Virus rating [42]: 0.8 | Virus rating (Vero [11]): 0.9 | Virus rating [43]: 0.6 | Virus rating [44]: 1.3 | Virus rating (Vero [31]): 0.4 | Virus rating (Vero [32]): 0.5 | Virus rating (Vero [18]): 1.5 | Virus rating [45]: 1
